In one series the target is hERG (KCNH2) (Homo sapiens, UniProt Q12809). The series is described as follows: Displacement of [3H]Dofetilide from recombinant human ERG at 1 uM after 60 mins by scintillation counting relative to control. The following applies: probe [3H]Dofetilide. On the technique in general: In a radioligand displacement assay an active substance lowers the binding of a labelled ligand.

Series [1] has as its target Sodium-dependent serotonin transporter (Homo sapiens) (UniProt P31645). The series is described as follows: Displacement of [3H]imipramine from recombinant human SERT at 1 uM after 60 mins by scintillation counting relative to control.
Series [2] has as its target 5-hydroxytryptamine receptor 2A (Homo sapiens, UniProt P28223). The series is described as follows: Displacement of [3H]-Ketanserin from human 5HT2AR expressed in CHO-K1 cell membranes after 1.5 hrs by microbeta counting method. The gist of the method: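 HEK293 (5-HT1A, 5-HT6, 5-HT7b, D2L) or CHO-K1 (5-HT2A) membranes, all Tris–HCl with 4 mM MgCl2 plus receptor-specific EDTA/pargyline/ascorbate (D2L adds NaCl, KCl, CaCl2). Nonspecific binding: 10 μM 5-HT (5-HT1A, 5-HT7), chlorpromazine (5-HT2A), methiothepine (5-HT6), haloperidol (D2L). Triplicate, 7–8 concentrations (10⁻¹¹–10⁻⁴ M), filtration; Ki via Cheng–Prusoff, mean of three experiments.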

The nature of series [3]: Cmax in Wistar rat at 10 mg/kg, po administered as single dose by LC/MS analysis. The class given is ADME, organism-based. On the set-up: dose 10 mg/kg, route oral. The conditions noted are these: in vivo. The essentials: (§1)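 Male Wistar rats (229–272 g), fasted 16 h before and 4 h after dosing, given 10 mg/kg orally in water. Four rats per time point at 15 min, 30 min, 1, 2, 4 and 8 h. Plasma (K3EDTA) and brain homogenate collected and analysed by LC-MS/MS.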

A short description of series [4]: Tmax in Wistar rat at 10 mg/kg, po administered as single dose by LC/MS analysis. The following applies: in vivo. The class given is ADME, organism-based. The gist of the method: as §1
Series [5] addresses 5-hydroxytryptamine receptor 7 (Homo sapiens, UniProt P34969). The series is described as follows: Displacement of [3H]-5-CT from human 5HT7BR expressed in HEK293 cell membranes after 1 hr by microbeta counting method. The essentials: (§2)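 HEK293 (5-HT1A, 5-HT6, 5-HT7b, D2L) or CHO-K1 (5-HT2A) membranes, all Tris–HCl with 4 mM MgCl2 plus receptor-specific EDTA/pargyline/ascorbate (D2L adds NaCl, KCl, CaCl2). Nonspecific binding: 10 μM 5-HT (5-HT1A, 5-HT7), chlorpromazine (5-HT2A), methiothepine (5-HT6), haloperidol (D2L). Triplicate, 7–8 concentrations (10⁻¹¹–10⁻⁴ M), filtration; Ki via Cheng–Prusoff, mean of three experiments. Incubation 1 h 37 °C; 5-HT1A 1 h and 5-HT2A 1.5 h, room temperature.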

The target in the next series is Cytochrome P450 2D6 (Homo sapiens, UniProt P10635). The series is described as follows: Inhibition of CYP2D6 (unknown origin) at 0.025 to 25 uM after 2 hrs by firefly luciferase-luminescence based P450-glo assay. The class given is ADME. The gist of the method: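 Recombinant CYP3A4 or CYP2D6 incubated 2 h with test compound (0.025–25 μM final) and an isoform-specific luciferin derivative. Firefly luciferase then added, and luminescence is proportional to D-luciferin formed. Reference inhibitors: ketoconazole (CYP3A4) and quinidine (CYP2D6, 0.1–100 nM).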

For series [6], the target named is T1, Muscarinic acetylcholine receptor M1 (Homo sapiens) (UniProt P11229).
T1 sequence (whole entry): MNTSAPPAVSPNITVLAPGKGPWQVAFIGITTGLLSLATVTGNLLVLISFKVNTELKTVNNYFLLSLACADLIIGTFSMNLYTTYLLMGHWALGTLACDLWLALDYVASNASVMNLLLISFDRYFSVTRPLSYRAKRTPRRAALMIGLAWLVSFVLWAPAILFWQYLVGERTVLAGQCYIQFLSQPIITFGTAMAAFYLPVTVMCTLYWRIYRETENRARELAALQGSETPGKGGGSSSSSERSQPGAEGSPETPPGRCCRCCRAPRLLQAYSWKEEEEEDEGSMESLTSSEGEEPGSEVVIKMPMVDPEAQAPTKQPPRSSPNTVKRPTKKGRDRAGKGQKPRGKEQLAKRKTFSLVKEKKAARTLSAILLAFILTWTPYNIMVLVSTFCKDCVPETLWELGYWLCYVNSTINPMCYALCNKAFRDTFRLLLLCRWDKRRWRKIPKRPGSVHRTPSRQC
The series is described as follows: Displacement of [3H]pirenzepine from recombinant human muscarinic M1 receptor at 1 uM after 60 mins by scintillation counting relative to control.

The next series has as its target D(2) dopamine receptor (Homo sapiens, UniProt P14416). The series is described as follows: Displacement of [3H]-Raclopride from human dopamine D2L receptor expressed in HEK293 cell membranes after 1 hr by microbeta counting method. The gist of the method:
as §2

Series [7] deals with D(3) dopamine receptor (Homo sapiens) (UniProt P35462). The series is described as follows: Displacement of [3H]methyl-spiperone from recombinant human dopamine D3 receptor at 1 uM after 60 mins by scintillation counting relative to control.

We go through one compound from ChEMBL document CHEMBL4145461, “Novel non-sulfonamide 5-HT6 receptor partial inverse agonist in a group of imidazo[4,5-b]pyridines with cognition enhancing properties” (Eur J Med Chem, 2018).

Chain of 5-hydroxytryptamine receptor 7 (P34969 whole entry): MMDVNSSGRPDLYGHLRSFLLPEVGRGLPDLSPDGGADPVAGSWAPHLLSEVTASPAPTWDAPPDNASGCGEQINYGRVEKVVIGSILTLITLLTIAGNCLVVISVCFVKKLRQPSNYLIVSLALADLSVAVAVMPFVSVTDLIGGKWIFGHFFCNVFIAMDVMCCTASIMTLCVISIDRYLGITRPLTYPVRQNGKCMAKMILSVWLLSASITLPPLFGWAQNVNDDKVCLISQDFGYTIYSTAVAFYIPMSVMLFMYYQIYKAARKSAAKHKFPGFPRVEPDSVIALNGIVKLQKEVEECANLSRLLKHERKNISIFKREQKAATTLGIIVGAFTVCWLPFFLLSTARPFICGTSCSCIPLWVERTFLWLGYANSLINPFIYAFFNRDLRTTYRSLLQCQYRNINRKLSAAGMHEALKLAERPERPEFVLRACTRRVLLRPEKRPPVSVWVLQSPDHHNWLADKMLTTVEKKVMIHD
Chain of D(3) dopamine receptor (Homo sapiens) (P35462 whole entry): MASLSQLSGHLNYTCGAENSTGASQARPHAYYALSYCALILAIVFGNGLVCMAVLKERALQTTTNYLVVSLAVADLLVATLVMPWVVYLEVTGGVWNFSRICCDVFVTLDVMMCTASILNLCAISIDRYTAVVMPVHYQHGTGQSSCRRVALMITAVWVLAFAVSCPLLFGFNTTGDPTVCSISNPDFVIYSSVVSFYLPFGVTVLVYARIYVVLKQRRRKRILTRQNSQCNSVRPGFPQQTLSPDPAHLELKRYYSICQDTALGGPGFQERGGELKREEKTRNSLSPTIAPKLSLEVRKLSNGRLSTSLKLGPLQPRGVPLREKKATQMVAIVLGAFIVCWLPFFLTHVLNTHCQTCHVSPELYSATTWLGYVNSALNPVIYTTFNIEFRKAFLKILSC
Chain of hERG (KCNH2) (Q12809 whole entry): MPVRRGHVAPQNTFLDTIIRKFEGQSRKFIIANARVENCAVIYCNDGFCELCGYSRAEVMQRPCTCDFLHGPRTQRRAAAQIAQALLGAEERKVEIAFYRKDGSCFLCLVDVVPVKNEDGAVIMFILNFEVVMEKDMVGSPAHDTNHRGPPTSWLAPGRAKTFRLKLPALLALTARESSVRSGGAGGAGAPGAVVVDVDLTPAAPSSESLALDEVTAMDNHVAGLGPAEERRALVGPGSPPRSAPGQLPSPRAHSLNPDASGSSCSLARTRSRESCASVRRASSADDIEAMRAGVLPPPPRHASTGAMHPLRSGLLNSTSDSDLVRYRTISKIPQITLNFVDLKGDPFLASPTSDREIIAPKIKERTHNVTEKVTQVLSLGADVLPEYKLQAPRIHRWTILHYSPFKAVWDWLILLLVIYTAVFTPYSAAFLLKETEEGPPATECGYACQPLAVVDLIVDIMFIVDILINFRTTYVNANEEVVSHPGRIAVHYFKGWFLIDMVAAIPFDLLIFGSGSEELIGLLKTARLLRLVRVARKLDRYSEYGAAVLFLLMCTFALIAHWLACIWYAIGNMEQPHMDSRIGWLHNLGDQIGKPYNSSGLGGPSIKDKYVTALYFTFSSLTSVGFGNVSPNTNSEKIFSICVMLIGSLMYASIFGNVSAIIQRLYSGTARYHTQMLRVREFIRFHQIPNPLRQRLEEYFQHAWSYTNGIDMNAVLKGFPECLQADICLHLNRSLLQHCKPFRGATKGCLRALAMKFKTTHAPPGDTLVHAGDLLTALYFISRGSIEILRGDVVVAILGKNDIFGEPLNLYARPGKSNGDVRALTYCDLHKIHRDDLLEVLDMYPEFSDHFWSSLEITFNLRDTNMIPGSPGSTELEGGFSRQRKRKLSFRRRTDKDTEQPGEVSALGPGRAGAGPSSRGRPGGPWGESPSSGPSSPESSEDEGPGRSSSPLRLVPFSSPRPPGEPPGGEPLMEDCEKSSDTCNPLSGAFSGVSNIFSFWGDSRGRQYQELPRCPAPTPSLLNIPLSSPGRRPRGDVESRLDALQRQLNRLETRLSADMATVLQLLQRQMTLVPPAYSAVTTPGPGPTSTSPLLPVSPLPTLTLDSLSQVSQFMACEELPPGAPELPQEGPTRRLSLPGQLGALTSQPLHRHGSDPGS
Chain of 5-hydroxytryptamine receptor 2A (P28223 whole entry): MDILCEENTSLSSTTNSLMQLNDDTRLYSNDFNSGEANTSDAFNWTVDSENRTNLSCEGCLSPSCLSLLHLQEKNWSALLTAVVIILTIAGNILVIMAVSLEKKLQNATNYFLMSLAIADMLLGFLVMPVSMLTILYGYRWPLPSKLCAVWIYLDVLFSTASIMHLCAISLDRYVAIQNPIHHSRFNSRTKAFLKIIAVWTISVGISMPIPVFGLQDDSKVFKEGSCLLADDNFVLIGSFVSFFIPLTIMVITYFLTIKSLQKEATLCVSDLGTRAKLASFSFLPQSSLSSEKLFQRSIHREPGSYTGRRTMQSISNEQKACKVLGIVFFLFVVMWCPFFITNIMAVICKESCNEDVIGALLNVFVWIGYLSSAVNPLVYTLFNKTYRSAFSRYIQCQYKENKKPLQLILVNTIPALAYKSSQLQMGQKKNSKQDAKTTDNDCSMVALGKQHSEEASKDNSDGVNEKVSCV
Chain of Cytochrome P450 2D6 (P10635 whole entry, canonical isoform): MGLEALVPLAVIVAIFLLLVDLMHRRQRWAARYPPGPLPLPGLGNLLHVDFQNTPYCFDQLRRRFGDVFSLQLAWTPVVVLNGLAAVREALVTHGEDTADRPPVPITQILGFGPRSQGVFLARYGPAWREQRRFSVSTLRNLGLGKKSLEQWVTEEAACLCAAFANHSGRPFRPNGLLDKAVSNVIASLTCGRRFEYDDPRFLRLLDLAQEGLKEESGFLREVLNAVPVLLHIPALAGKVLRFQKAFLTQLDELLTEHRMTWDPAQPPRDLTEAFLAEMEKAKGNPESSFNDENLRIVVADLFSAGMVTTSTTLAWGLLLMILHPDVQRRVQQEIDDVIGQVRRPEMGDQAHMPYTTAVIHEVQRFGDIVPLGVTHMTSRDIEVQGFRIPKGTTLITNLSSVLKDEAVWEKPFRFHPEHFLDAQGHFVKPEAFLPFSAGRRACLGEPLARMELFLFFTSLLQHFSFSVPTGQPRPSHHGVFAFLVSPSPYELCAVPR
Chain of Sodium-dependent serotonin transporter (Homo sapiens) (P31645 whole entry, looked up): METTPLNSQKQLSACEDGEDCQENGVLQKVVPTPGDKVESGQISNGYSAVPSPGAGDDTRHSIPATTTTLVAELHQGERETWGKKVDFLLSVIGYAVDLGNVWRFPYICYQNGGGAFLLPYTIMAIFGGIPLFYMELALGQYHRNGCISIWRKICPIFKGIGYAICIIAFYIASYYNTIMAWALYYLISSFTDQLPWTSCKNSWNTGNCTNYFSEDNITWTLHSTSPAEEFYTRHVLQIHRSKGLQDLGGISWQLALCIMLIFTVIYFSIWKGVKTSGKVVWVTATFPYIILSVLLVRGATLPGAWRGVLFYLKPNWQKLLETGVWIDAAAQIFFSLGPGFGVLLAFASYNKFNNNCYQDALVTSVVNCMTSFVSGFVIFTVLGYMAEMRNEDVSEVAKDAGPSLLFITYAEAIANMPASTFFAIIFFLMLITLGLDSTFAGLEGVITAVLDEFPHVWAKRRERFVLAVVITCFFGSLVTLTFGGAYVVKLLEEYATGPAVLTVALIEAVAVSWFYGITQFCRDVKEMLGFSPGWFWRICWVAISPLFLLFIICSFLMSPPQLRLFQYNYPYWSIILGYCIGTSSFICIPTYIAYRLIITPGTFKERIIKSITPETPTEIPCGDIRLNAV
Chain of D(2) dopamine receptor (P14416 whole entry): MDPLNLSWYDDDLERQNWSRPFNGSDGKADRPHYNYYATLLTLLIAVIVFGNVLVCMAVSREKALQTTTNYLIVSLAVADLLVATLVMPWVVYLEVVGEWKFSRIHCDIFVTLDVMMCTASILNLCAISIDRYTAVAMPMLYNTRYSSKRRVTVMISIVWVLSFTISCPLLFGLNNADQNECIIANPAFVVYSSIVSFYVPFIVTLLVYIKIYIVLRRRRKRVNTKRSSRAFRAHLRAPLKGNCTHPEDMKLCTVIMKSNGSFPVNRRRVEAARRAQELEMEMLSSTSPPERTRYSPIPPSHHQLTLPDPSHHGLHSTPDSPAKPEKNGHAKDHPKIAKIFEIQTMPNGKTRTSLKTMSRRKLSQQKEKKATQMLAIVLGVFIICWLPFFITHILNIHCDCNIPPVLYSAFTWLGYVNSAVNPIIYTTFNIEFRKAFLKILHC

In the case of `CCc1nc2c(N3CCNCC3)ccnc2n1Cc1cccc(F)c1`, at hERG (KCNH2), the inhibition at 1 h, 1 µM is -6.1%. Besides, the inhibition in series [1] worked out at 1.9%; in series [6], 3%; in series [7] it was 18%. In addition, the inhibition constant (Ki) amounted to 0.441 µM in series [2], 12.3 µM in series [5] and 3.48 µM at D(2) dopamine receptor. This compound also showed a Cmax in series [3] of 140 ng/mL. The time of peak concentration (Tmax) in [4] is 15 min. Besides, the “inhibition (INH)” value at Cytochrome P450 2D6 is on record as “Not Active”.

As usually defined, the inhibition is the drop in the measured response relative to a control, in per cent. For orientation: Ki means a measure of affinity in units of concentration, obtained from inhibition or displacement. A higher Ki goes with weaker binding. In general, Cmax refers to the peak of the concentration-time curve. By Tmax is commonly meant the time at which the peak concentration occurs.
